Measured values: ChEMBL document CHEMBL4725349, “Discovery of First-in-Class Protein Arginine Methyltransferase 5 (PRMT5) Degraders” (J Med Chem, 2020)
pIC50: −log10 of the molar value. Active and inactive are the calls of the source. The rule behind the calls is not given here.

Tests used:
[1] = biological target: T1, von Hippel-Lindau disease tumor suppressor/Protein arginine N-methyltransferase 5 (Homo sapiens, UniProt O14744+P40337); experiment: Induction of VHL-mediated PRMT5 degradation in human MCF7 cells assessed as reduction in SDMA level incubated for 6 days by Western blot analysis; type: cell-based; conditions: dose microM 0.1-3, time 6.0 day
Summary of the method: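 SDMA read-out: MCF-7 cells given 0.1, 0.3, 1 or 3.0 μM for 6 d; global symmetric dimethylarginine detected on western blot with anti-SDMA antibody.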
Target sequence in this assay (O14744 whole entry, looked up): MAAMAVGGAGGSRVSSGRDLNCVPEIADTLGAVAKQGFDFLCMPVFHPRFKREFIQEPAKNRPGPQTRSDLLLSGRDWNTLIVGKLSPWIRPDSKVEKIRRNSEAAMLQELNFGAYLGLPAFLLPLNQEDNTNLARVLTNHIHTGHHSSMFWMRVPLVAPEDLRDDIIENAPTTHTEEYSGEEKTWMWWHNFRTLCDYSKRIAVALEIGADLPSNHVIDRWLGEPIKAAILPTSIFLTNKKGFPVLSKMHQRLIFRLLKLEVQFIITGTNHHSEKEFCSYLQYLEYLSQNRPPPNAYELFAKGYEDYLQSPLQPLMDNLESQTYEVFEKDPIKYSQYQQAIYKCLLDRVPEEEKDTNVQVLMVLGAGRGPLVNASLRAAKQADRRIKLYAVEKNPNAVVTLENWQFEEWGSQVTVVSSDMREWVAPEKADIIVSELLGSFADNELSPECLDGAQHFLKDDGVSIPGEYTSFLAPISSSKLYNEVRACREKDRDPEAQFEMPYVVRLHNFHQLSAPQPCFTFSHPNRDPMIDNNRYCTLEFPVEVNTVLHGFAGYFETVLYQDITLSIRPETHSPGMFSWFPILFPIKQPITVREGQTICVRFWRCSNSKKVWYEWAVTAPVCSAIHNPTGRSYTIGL
Target sequence in this assay (P40337 whole entry, looked up): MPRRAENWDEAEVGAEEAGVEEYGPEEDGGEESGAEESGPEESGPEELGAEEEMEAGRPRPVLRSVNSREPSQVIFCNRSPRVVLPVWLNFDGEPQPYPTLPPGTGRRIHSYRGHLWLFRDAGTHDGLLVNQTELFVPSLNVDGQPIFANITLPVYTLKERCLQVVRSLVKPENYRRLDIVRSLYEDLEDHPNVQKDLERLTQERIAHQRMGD

[2] = biological target: T1, von Hippel-Lindau disease tumor suppressor/Protein arginine N-methyltransferase 5; experiment: Induction of VHL-mediated PRMT5 degradation in human MCF7 cells at 5 uM incubated for 6 days by Western blot analysis; type: cell-based; conditions: time 6.0 day
Summary of the method: (§1)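 MCF-7 cells treated 6 d (0.2, 1 and 5 μM for initial screen, or indicated concentrations). RIPA lysates immunoblotted for PRMT5. Band intensity quantified by densitometry to derive DC50 and Dmax as mean ± SD from three independent experiments; screening blots representative of at least two.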
Target sequence in this assay (O14744 whole entry, looked up): as the sequence (O14744 whole entry, looked up) above
Target sequence in this assay (P40337 whole entry, looked up): as the sequence (P40337 whole entry, looked up) above

[3] = system: HeLa; experiment: Antiproliferative activity against human HeLa cells assessed as reduction in cell viability at 0.1 to 10 uM supplemented with fresh medium containing compound every other day for 6 days by CellTiter-Glo assay; type: functional, cell-based; conditions: dose microM 0.1-10, time 6.0 day
Summary of the method: (§2)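 HeLa, A549 and A172 grown in DMEM + 10% FBS; Jurkat in RPMI 1640 + 10% FBS; all at 37 °C, 5% CO2. Cells seeded, then treated 6 d with test agent, medium plus compound renewed every other day. Viability read by CellTiter-Glo and normalized to DMSO-treated cells; mean ± SD, n = 3.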

[4] = system: A549; experiment: Antiproliferative activity against human A549 cells assessed as reduction in cell viability at 0.1 to 10 uM supplemented with fresh medium containing compound every other day for 6 days by CellTiter-Glo assay; type: functional, cell-based; conditions: dose microM 0.1-10, time 6.0 day; summary of the method: as §2
[5] = system: A 172; experiment: Antiproliferative activity against human A172 cells assessed as reduction in cell viability at 0.1 to 10 uM supplemented with fresh medium containing compound every other day for 6 days by CellTiter-Glo assay; type: functional, cell-based; conditions: dose microM 0.1-10, time 6.0 day; summary of the method: as §2
[6] = system: Jurkat; experiment: Antiproliferative activity against human Jurkat cells assessed as reduction in cell viability at 0.1 to 10 uM supplemented with fresh medium containing compound every other day for 6 days by CellTiter-Glo assay; type: functional, cell-based; conditions: dose microM 0.1-10, time 6.0 day; summary of the method: as §2
[7] = biological target: T1, von Hippel-Lindau disease tumor suppressor/Protein arginine N-methyltransferase 5; experiment: Induction of VHL-mediated PRMT5 degradation in human MCF7 cells at 0.2 to 5 uM incubated for 6 days by Western blot analysis; type: cell-based; conditions: dose microM 0.2-5, time 6.0 day; summary of the method: as §1
Target sequence in this assay (O14744 whole entry, looked up): as the sequence (O14744 whole entry, looked up) above
Target sequence in this assay (P40337 whole entry, looked up): as the sequence (P40337 whole entry, looked up) above

[8] = Toxicity in Swiss albino mouse assessed as effect on clinical signs at 150 mg/kg, ip; type: organism-based; conditions: in vivo
Summary of the method: (§3)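 Male Swiss albino mice received one 150 mg/kg IP dose in normal saline. Blood drawn under light isoflurane at 0.25, 0.5, 1, 2, 6 and 12 h, three mice per time point. Plasma acetonitrile-precipitated and quantified by LC-MS/MS (LLOQ 9.25 ng/mL); clinical signs observed.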

[9] = biological target: T1, von Hippel-Lindau disease tumor suppressor/Protein arginine N-methyltransferase 5; experiment: Induction of VHL-mediated PRMT5 degradation in human MCF7 cells assessed as recovery of PRMT5 level at 5 uM incubated for 6 days followed by compound wash out and measured up to 48 hrs by Western blot analysis; type: cell-based; conditions: time 6.0 day
Summary of the method: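 Washout: MCF-7 cells treated 6 d with 5 μM, compound removed, and PRMT5 immunoblotted at 0, 12, 24 and 48 h after washout.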
Target sequence in this assay (O14744 whole entry, looked up): as the sequence (O14744 whole entry, looked up) above
Target sequence in this assay (P40337 whole entry, looked up): as the sequence (P40337 whole entry, looked up) above

[10] = biological target: T1, von Hippel-Lindau disease tumor suppressor/Protein arginine N-methyltransferase 5; experiment: Induction of VHL-mediated PRMT5 degradation in human MCF7 cells incubated for 6 days by Western blot analysis; type: cell-based; summary of the method: as §1
[11] = biological target: PRMT5/MEP50 complex (Homo sapiens, UniProt O14744); experiment: Inhibition of human PRMT5/MEP50 assessed as reduction in methyltransferase activity using histone 4 peptide as substrate in presence of [3H]SAM incubated for 30 mins; type: protein-complex assay
PRMT5/MEP50 complex, sequence (O14744 whole entry): as the sequence (O14744 whole entry, looked up) above
PRMT5/MEP50 complex, sequence (Q9BQA1 whole entry, further chain): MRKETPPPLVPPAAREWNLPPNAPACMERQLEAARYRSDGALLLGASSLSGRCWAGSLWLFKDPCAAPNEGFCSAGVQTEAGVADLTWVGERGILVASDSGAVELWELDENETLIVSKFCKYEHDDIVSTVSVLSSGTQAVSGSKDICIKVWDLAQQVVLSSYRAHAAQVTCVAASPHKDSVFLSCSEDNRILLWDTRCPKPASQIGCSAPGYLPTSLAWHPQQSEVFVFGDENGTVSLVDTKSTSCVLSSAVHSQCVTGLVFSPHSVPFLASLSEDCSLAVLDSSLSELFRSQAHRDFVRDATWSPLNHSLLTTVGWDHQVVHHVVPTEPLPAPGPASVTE
Summary of the method: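 Radiometric FlashPlate assay tracking transfer of the 3H-methyl group from SAM (1 μM) to biotinylated H4 (1–15) peptide by human PRMT5/MEP50 (5 nM). Compounds were preincubated with enzyme and substrate for 20 min at rt. They were tested at 10 concentrations in threefold serial dilution from 5 μM, in duplicate. IC50 is reported as mean ± SD.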

[12] = biological target: T1, von Hippel-Lindau disease tumor suppressor/Protein arginine N-methyltransferase 5; experiment: Induction of VHL-mediated PRMT5 degradation in human MCF7 cells assessed as PRMT5 level at 5 uM incubated for 7 days by Western blot analysis relative to control; type: cell-based; conditions: time 7.0 day
Target sequence in this assay (O14744 whole entry, looked up): as the sequence (O14744 whole entry, looked up) above
Target sequence in this assay (P40337 whole entry, looked up): as the sequence (P40337 whole entry, looked up) above

[13] = biological target: T1, von Hippel-Lindau disease tumor suppressor/Protein arginine N-methyltransferase 5; experiment: Induction of VHL-mediated PRMT5 degradation in human MCF7 cells assessed as PRMT5 level at 5 uM incubated for 7 days in presence of VH-298 by Western blot analysis relative to control; type: cell-based; conditions: time 7.0 day
Target sequence in this assay (O14744 whole entry, looked up): as the sequence (O14744 whole entry, looked up) above
Target sequence in this assay (P40337 whole entry, looked up): as the sequence (P40337 whole entry, looked up) above

[14] = biological target: T1, von Hippel-Lindau disease tumor suppressor/Protein arginine N-methyltransferase 5; experiment: Induction of VHL-mediated PRMT5 degradation in human MCF7 cells assessed as PRMT5 level at 5 uM incubated for 7 days in presence of neddylation inhibitor MLN4924 by Western blot analysis relative to control; type: cell-based; conditions: time 7.0 day
[15] = biological target: T1, von Hippel-Lindau disease tumor suppressor/Protein arginine N-methyltransferase 5; experiment: Induction of VHL-mediated PRMT5 degradation in human MCF7 cells assessed as PRMT5 level at 5 uM incubated for 7 days in presence of proteasome inhibitor MG-132 by Western blot analysis relative to control; type: cell-based; conditions: time 7.0 day
[16] = biological target: T1, von Hippel-Lindau disease tumor suppressor/Protein arginine N-methyltransferase 5; experiment: Induction of VHL-mediated PRMT5 degradation in human MCF7 cells assessed as PRMT5 level at 5 uM incubated for 7 days in presence of EPZ015666 by Western blot analysis relative to control; type: cell-based; conditions: time 7.0 day
[17] = system: MCF7; experiment: Antiproliferative activity against human MCF7 cells incubated for 6 days by CellTiter-Glo assay; type: functional, cell-based; conditions: dose microM 0.1-10, time 6.0 day
Summary of the method: (§4)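 MCF-7 in DMEM + 10% FBS at 37 °C, 5% CO2. Cells exposed to graded concentrations for 6 d, medium with compound refreshed every other day. CellTiter-Glo luminescence, expressed as viability relative to DMSO control; mean ± SD, n = 3.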

[18] = biological target: T1, von Hippel-Lindau disease tumor suppressor/Protein arginine N-methyltransferase 5; experiment: Induction of VHL-mediated PRMT5 degradation in human MCF7 cells at 5 uM supplemented with fresh medium containing compound every 2 days for 5 days by LC-MS based LFQ global proteomics analysis; type: cell-based; conditions: time 5.0 day
Summary of the method: (§5)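 MCF-7 cells given 5 μM compound or DMSO for 5 d, with fresh medium plus compound every 48 h; two biological replicates. Lysis in 8 M urea/50 mM Tris pH 8.0, DTT reduction, iodoacetamide alkylation, overnight trypsin digestion. Peptides run on nanoLC-Q-Exactive HF-X, 130 min gradient. Label-free quantitation; fold changes tested by two-sample t test.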

[19] = biological target: von Hippel-Lindau disease tumor suppressor/Methylosome protein WDR77 (Homo sapiens) (UniProt Q9BQA1+P40337); experiment: Induction of VHL-mediated WDR77 degradation in human MCF7 cells at 5 uM supplemented with fresh medium containing compound every 2 days for 5 days by LC-MS based LFQ global proteomics analysis; type: cell-based; conditions: time 5.0 day; summary of the method: as §5
von Hippel-Lindau disease tumor suppressor/Methylosome protein WDR77 (Homo sapiens), sequence (P40337 whole entry, looked up): as above
von Hippel-Lindau disease tumor suppressor/Methylosome protein WDR77 (Homo sapiens), sequence (Q9BQA1 whole entry, looked up): as the sequence (Q9BQA1 whole entry, further chain) above

[20] = biological target: von Hippel-Lindau disease tumor suppressor/Agrin (Homo sapiens) (UniProt P40337+O00468); experiment: Induction of VHL-mediated AGRN degradation in human MCF7 cells at 5 uM supplemented with fresh medium containing compound every 2 days for 5 days by LC-MS based LFQ global proteomics analysis; type: cell-based; conditions: time 5.0 day; summary of the method: as §5
von Hippel-Lindau disease tumor suppressor/Agrin (Homo sapiens), sequence (O00468 whole entry, looked up): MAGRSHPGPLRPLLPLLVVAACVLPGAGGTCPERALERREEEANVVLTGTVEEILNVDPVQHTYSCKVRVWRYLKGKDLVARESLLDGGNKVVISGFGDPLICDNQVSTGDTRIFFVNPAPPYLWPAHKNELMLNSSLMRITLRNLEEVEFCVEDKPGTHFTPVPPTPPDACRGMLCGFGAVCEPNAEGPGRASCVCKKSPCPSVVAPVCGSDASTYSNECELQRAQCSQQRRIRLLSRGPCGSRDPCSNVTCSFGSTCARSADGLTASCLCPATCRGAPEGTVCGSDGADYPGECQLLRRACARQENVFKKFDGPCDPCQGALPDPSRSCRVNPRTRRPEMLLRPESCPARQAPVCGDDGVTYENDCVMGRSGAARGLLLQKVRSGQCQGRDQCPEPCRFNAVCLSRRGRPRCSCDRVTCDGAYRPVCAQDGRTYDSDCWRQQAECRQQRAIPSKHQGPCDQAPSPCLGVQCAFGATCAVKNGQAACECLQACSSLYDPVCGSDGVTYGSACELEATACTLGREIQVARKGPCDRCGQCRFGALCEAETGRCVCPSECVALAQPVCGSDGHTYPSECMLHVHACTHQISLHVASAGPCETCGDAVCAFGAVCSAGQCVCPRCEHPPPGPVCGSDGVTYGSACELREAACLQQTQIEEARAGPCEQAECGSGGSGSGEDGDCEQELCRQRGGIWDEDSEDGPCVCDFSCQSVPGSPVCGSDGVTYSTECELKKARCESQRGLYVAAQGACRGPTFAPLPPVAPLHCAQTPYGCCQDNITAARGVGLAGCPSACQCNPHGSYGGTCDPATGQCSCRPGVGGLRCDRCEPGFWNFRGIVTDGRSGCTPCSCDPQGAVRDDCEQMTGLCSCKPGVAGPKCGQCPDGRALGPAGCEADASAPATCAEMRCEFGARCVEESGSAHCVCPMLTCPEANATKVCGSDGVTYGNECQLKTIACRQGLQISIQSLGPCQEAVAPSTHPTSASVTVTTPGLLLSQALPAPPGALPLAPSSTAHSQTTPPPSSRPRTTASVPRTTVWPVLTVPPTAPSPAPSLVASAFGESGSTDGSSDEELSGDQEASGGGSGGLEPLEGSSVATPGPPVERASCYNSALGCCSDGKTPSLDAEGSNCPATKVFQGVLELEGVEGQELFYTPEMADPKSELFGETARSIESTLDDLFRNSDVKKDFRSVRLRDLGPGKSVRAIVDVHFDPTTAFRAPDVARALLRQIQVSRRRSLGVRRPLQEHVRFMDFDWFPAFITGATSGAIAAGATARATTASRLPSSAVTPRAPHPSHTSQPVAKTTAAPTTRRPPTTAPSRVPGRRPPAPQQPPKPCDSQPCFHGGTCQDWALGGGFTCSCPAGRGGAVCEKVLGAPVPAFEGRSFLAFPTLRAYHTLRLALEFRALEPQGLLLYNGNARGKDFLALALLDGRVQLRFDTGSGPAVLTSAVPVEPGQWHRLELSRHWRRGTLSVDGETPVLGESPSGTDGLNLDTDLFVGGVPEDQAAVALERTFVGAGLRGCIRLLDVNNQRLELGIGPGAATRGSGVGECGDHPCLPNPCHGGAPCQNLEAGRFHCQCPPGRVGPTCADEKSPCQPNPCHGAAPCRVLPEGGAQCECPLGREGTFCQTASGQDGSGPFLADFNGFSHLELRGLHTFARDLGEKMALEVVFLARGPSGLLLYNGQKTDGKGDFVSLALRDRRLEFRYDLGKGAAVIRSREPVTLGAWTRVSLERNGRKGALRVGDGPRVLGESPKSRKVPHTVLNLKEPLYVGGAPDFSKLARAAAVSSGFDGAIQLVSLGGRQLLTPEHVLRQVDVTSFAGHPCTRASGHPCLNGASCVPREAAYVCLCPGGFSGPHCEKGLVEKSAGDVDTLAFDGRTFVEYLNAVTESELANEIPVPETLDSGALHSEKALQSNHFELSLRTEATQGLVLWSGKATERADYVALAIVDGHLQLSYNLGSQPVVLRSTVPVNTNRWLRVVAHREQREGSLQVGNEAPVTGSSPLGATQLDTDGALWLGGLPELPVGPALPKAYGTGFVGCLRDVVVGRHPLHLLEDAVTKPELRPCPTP
von Hippel-Lindau disease tumor suppressor/Agrin (Homo sapiens), sequence (P40337 whole entry, looked up): as the sequence (P40337 whole entry, looked up) above

[21] = biological target: T1, von Hippel-Lindau disease tumor suppressor/Protein arginine N-methyltransferase 5; experiment: Induction of VHL-mediated PRMT5 degradation in human HeLa cells at 5 uM incubated for 6 days by Western blot analysis; type: cell-based; conditions: time 6.0 day
Summary of the method: (§6)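 HeLa, A549, A172 and Jurkat cells exposed to 5 μM for 6 d. Lysis in RIPA buffer with protease inhibitors, then SDS-PAGE, PVDF transfer and immunoblot for PRMT5 with β-actin loading control, ECL detection. Representative of two independent experiments.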

[22] = biological target: T1, von Hippel-Lindau disease tumor suppressor/Protein arginine N-methyltransferase 5; experiment: Induction of VHL-mediated PRMT5 degradation in human A549 cells at 5 uM incubated for 6 days by Western blot analysis; type: cell-based; conditions: time 6.0 day; summary of the method: as §6
[23] = biological target: T1, von Hippel-Lindau disease tumor suppressor/Protein arginine N-methyltransferase 5; experiment: Induction of VHL-mediated PRMT5 degradation in human A172 cells at 5 uM incubated for 6 days by Western blot analysis; type: cell-based; conditions: A 172, time 6.0 day; summary of the method: as §6
[24] = biological target: T1, von Hippel-Lindau disease tumor suppressor/Protein arginine N-methyltransferase 5; experiment: Induction of VHL-mediated PRMT5 degradation in human Jurkat cells at 5 uM incubated for 6 days by Western blot analysis; type: cell-based; conditions: time 6.0 day; summary of the method: as §6
[25] = system: HeLa; experiment: Antiproliferative activity against human HeLa cells assessed as reduction in cell viability supplemented with fresh medium containing compound every other day for 6 days by CellTiter-Glo assay; type: functional, cell-based; conditions: dose microM 0.1-10, time 6.0 day; summary of the method: as §2
[26] = system: A549; experiment: Antiproliferative activity against human A549 cells assessed as reduction in cell viability supplemented with fresh medium containing compound every other day for 6 days by CellTiter-Glo assay; type: functional, cell-based; conditions: dose microM 0.1-10, time 6.0 day; summary of the method: as §2
[27] = system: A 172; experiment: Antiproliferative activity against human A172 cells assessed as reduction in cell viability supplemented with fresh medium containing compound every other day for 6 days by CellTiter-Glo assay; type: functional, cell-based; conditions: dose microM 0.1-10, time 6.0 day; summary of the method: as §2
[28] = system: Jurkat; experiment: Antiproliferative activity against human Jurkat cells assessed as reduction in cell viability supplemented with fresh medium containing compound every other day for 6 days by CellTiter-Glo assay; type: functional, cell-based; conditions: dose microM 0.1-10, time 6.0 day; summary of the method: as §2
[29] = Plasma concentration in Swiss albino mouse at 150 mg/kg, ip administered as single dose measured at 2 hrs post dose by LC-MS/MS method; type: ADME, organism-based; summary of the method: as §3
[30] = Plasma concentration in Swiss albino mouse at 150 mg/kg, ip administered as single dose measured after 12 hrs post dose by LC-MS/MS method; type: ADME, organism-based; summary of the method: as §3
[31] = biological target: T1, von Hippel-Lindau disease tumor suppressor/Protein arginine N-methyltransferase 5; experiment: Induction of VHL-mediated PRMT5 degradation in human MCF7 cells incubated for 6 days by Western blot analysis relative to control; type: cell-based; conditions: time 6.0 day; summary of the method: as §1
[32] = system: MCF7; experiment: Antiproliferative activity against human MCF7 cells at 0.1 to 10 uM incubated for 6 days by CellTiter-Glo assay; type: functional, cell-based; conditions: dose microM 0.1-10, time 6.0 day; summary of the method: as §4

O=C(NC[C@H](O)CN1CCc2ccccc2C1)c1cc(NC2COC2)ncn1
Activity [1]: Dose-dependent effect | Activity [2]: inactive | Activity [3]: Active | Activity [4]: Active | Activity [5]: Active | Activity [6]: Active

Cc1ncsc1-c1ccc(CNC(=O)[C@@H]2C[C@@H](O)CN2C(=O)[C@@H](NC(=O)CCOCCOCCOCCC(=O)N2CC(Nc3cc(C(=O)NC[C@H](O)CN4CCc5ccccc5C4)ncn3)C2)C(C)(C)C)cc1
Activity [7]: inactive

Cc1ncsc1-c1ccc([C@H](C)NC(=O)[C@@H]2C[C@@H](O)CN2C(=O)[C@@H](NC(=O)COCCOCCOCCOCCOCC(=O)N2CC(Nc3cc(C(=O)NC[C@H](O)CN4CCc5ccccc5C4)ncn3)C2)C(C)(C)C)cc1
Activity [8]: Non-Toxic | Activity [1]: Dose-dependent effect | Activity [9]: Active | DC50 [10]: 1100 nM | Activity ([10]; time 6.0 day): Dose-dependent effect | pIC50 [11]: 7.74 | fold change (FC) [12]: 0.32 | fold change (FC) [13]: 0.53 | fold change (FC) [14]: 0.59 | fold change (FC) [15]: 0.51 | fold change (FC) [16]: 0.61 | Activity [17]: Dose-dependent effect | Activity [18]: Active | Activity [19]: Active | Activity [20]: Active | Activity [21]: Active | Activity [22]: Active | Activity [23]: Active | Activity [24]: Active | Activity [25]: Dose-dependent effect | Activity [26]: Dose-dependent effect | Activity [27]: Dose-dependent effect | Activity [28]: Dose-dependent effect | concentration at 2 h [29]: 14 µM | concentration at 12 h [30]: > 100 nM | Emax [31]: 74%

Cc1ncsc1-c1ccc(CNC(=O)[C@@H]2C[C@@H](O)CN2C(=O)[C@@H](NC(=O)CCOCCOCCC(=O)N2CC(Nc3cc(C(=O)NC[C@H](O)CN4CCc5ccccc5C4)ncn3)C2)C(C)(C)C)cc1
Activity [7]: inactive

Cc1ncsc1-c1ccc([C@H](C)NC(=O)[C@H]2C[C@H](O)CN2C(=O)[C@@H](NC(=O)COCCOCCOCCOCCOCC(=O)N2CC(Nc3cc(C(=O)NC[C@H](O)CN4CCc5ccccc5C4)ncn3)C2)C(C)(C)C)cc1
Activity [2]: inactive | pIC50 [11]: 7.92 | Activity [32]: inactive
